Measurements published in ChEMBL document CHEMBL3244290, “N-Alkyl derivatives of (+/-)-alpha-methyldopamine” (J Med Chem, 1979).
Activity calls are given as the source filed them. The rule behind the calls is not given here.

What was measured:
Felis catus [1] = species: Felis catus; assay: Inhibition of field stimulation-induced positive chronotrophic response in cat atria; assay type: functional; conditions: Cardiac atrium
Canis lupus familiaris = species: Canis lupus familiaris; assay: Inhibition of electric stimulated dog right cardioaccelerator nerve; assay type: functional
Procedure, shortened: (§1)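 Dog cardioaccelerator nerve preparation under barbital (200 mg/kg) anaesthesia. Compounds given intravenously up to 1.0 mg/kg. Positive chronotropic responses read by cardiometer, with blood pressure taken from the right femoral artery.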

Canis familiaris [2] = assay: Increase in blood pressure in dog at 0.5 mg/kg, iv by cardiotachometer; assay type: functional, Canis lupus familiaris
Procedure, shortened: (§2)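 Anaesthetised dog (barbital 200 mg/kg). Compounds given intravenously, highest dose tested 1.0 mg/kg. Blood pressure recorded from the right femoral artery and heart rate by cardiometer. Resting heart rate, blood pressure and positive chronotropic responses were assessed after dosing. Doses calculated as free base.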

Canis familiaris [3] = assay: Increase in resting heart rate in dog at 0.5 mg/kg, iv by cardiotachometer; assay type: functional, organism-based; parameters: dose 0.5 mg/kg; conditions: Canis lupus familiaris; procedure, shortened: as §2
Rattus norvegicus [4] = assay: Induction of rotation in rat with unilateral denervation of caudate nucleus at 4 mg/kg, sc; assay type: functional, organism-based; parameters: dose 4 mg/kg
Procedure, shortened: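 Rats given a unilateral 6-hydroxydopamine injection into the substantia nigra. Compounds dosed subcutaneously and the rotations they induced were counted. Apomorphine served as the reference.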

Canis familiaris [5] = assay: Toxicity in dog assessed as emesis at 2 mg/kg, sc; assay type: organism-based, Canis lupus familiaris; parameters: dose 2 mg/kg, route subcutaneous; conditions: in vivo
Procedure, shortened: (§3)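 Unanaesthetised dogs. For emesis, compound given sc and dogs watched 45 min for an emetic response. For antagonism, compound given sc and apomorphine 100 μg/kg 15 min later.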

Canis familiaris [6] = assay: Inhibition of apomorphine-induced emesis in dog at 2 mg/kg, sc; assay type: functional, organism-based; parameters: dose 2 mg/kg; conditions: Canis lupus familiaris; procedure, shortened: as §3
[7] = Toxicity in pigeon assessed as pecking; conditions: columbidae
Procedure, shortened: (§4)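 Pigeons. Compounds given intramuscularly at up to 4 mg/kg to test induction of pecking. Antagonism of pecking induced by apomorphine (1.62 μM/kg) was also tested, and ED50 values were estimated.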

Rattus norvegicus [8] = species: Rattus norvegicus; assay: Toxicity in Sprague-Dawley rat assessed as locomotor hyperactivity treated bilateral injection into nucleus accumbens at 50 ug; assay type: organism-based; conditions: in vivo, other
Procedure, shortened: (§5)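 Male Sprague-Dawley rats (250 ± 25 g) with stereotaxic guide cannulae aimed at the nucleus accumbens. Tested 10–14 days after surgery with a bilateral 1 μL infusion over 60 s; each rat used once and placement checked histologically. Locomotion counted by photocell cage. Stereotypy scored, where 3–4 = biting, gnawing or licking. Pretreatments given ip: α-methyl-p-tyrosine 250 mg/kg 6 h before, or haloperidol 0.1, propranolol 5 or aceperone 2.5 mg/kg 30 min before.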

Rattus norvegicus [9] = species: Rattus norvegicus; assay: Toxicity in Sprague-Dawley rat assessed as biting up to 50 ug injection into nucleus accumbens; assay type: organism-based; conditions: in vivo, other; procedure, shortened: as §5
Rattus norvegicus [10] = species: Rattus norvegicus; assay: Toxicity in Sprague-Dawley rat assessed as gnawing up to 50 ug injection into nucleus accumbens; assay type: organism-based; conditions: in vivo, other; procedure, shortened: as §5
Rattus norvegicus [11] = species: Rattus norvegicus; assay: Toxicity in Sprague-Dawley rat assessed as licking up to 50 ug injection into nucleus accumbens; assay type: organism-based; conditions: in vivo, other; procedure, shortened: as §5
Felis catus [12] = species: Felis catus; assay: Inhibition of field stimulation-induced positive ionotrophic response in cat atria; assay type: functional; conditions: Cardiac atrium
Columbidae = assay: Inhibition of apomorphine-induced pecking in pigeon; assay type: functional; procedure, shortened: as §4
Canis familiaris [13] = assay: Increase in heart rate in dog at 1 mg/kg, iv by cardiotachometer; assay type: functional, organism-based; parameters: dose 1 mg/kg; conditions: Canis lupus familiaris; procedure, shortened: as §2
Canis familiaris [14] = assay: Increase in ionotrophic response in dog following field stimulation at 1 mg/kg, iv by cardiotachometer; assay type: functional, organism-based; parameters: dose 1 mg/kg; conditions: Canis lupus familiaris; procedure, shortened: as §1
Canis familiaris [15] = assay: Increase in ionotrophic response in iv dosed dog following field stimulation assessed as minimum effective dose by cardiotachometer; assay type: functional, Canis lupus familiaris; parameters: unit not given here; procedure, shortened: as §1
Mus musculus [16] = assay: Toxicity in albino B.K.W mouse assessed as climbing behaviour at 20 to 80 mg/kg, sc; assay type: organism-based; parameters: dose 20-80 mg/kg, route subcutaneous; conditions: in vivo
Procedure, shortened: (§6)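 Mice dosed subcutaneously at 20, 40 and 80 mg/kg in 1 mL/kg, doses as free base. Climbing scored as all four paws on the wire, giving a climbing index (% time over 30 min after the first climb) and the maximum time of a single climb. Circling was tested in mice with a unilateral caudate-putamen electrolesion, pre-selected for circling of 7 or more revolutions/2 min in response to apomorphine. Stereotypy was also recorded.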

Mus musculus [17] = assay: Toxicity in albino B.K.W mouse assessed as circling behaviour at 20 to 80 mg/kg, sc; assay type: organism-based; parameters: dose 20-80 mg/kg, route subcutaneous; conditions: in vivo; procedure, shortened: as §6
Mus musculus [18] = assay: Toxicity in albino B.K.W mouse assessed as stereotyped behaviour at 20 to 80 mg/kg, sc; assay type: organism-based; parameters: dose 20-80 mg/kg, route subcutaneous; conditions: in vivo; procedure, shortened: as §6

Structure (SMILES) | inhibition (Felis catus [1]) | inhibition (Canis lupus familiaris) | Activity (Canis familiaris [2]) | Activity (Canis familiaris [3]) | Activity (Rattus norvegicus [4]) | Activity (Canis familiaris [5]) | Activity (Canis familiaris [6]) | Activity [7] | Activity (Rattus norvegicus [8]) | Activity (Rattus norvegicus [9]) | Activity (Rattus norvegicus [10]) | Activity (Rattus norvegicus [11]) | inhibition (Felis catus [12]) | inhibition (Columbidae) | Activity (Canis familiaris [13]) | Activity (Canis familiaris [14]) | MED (Canis familiaris [15]) | Activity (Mus musculus [16]) | Activity (Mus musculus [17]) | Activity (Mus musculus [18])
COc1ccc(CC(C)N)cc1OC.Cl (racemic) | inactive | inactive | <=10 mmHg | inactive | inactive | Non-toxic | inactive | Non-toxic | Non-toxic | Non-toxic | Non-toxic | Non-toxic | inactive | – | – | – | – | – | – | –
CNC(C)Cc1ccc(OC)c(OC)c1.Cl (racemic) | inactive | inactive | <=10 mmHg | inactive | inactive | Non-toxic | inactive | Non-toxic | – | – | – | – | inactive | – | – | – | – | – | – | –
COc1ccc(CC(C)N(C)C)cc1OC.Cl (racemic) | inactive | inactive | <=10 mmHg | inactive | inactive | Non-toxic | inactive | Non-toxic | – | – | – | – | inactive | Active | – | – | – | – | – | –
CCN(CC)C(C)Cc1ccc(OC)c(OC)c1.Cl (racemic) | inactive | inactive | <=10 mmHg | inactive | inactive | Non-toxic | inactive | Non-toxic | – | – | – | – | inactive | Active | Active | Active | 20 | – | – | –
CCCN(CCC)C(C)Cc1ccc(OC)c(OC)c1.Cl (racemic) | inactive | inactive | <=10 mmHg | inactive | – | Non-toxic | inactive | Non-toxic | – | – | – | – | inactive | Active | – | – | – | – | – | –
CCCCN(CCCC)C(C)Cc1ccc(OC)c(OC)c1.Cl (racemic) | inactive | inactive | <=10 mmHg | inactive | – | Non-toxic | inactive | Non-toxic | – | – | – | – | inactive | – | – | – | – | – | – | –
CCCNC(C)Cc1ccc(OC)c(OC)c1.Cl (racemic) | inactive | inactive | <=10 mmHg | inactive | inactive | Non-toxic | inactive | Non-toxic | Non-toxic | Non-toxic | Non-toxic | Non-toxic | inactive | – | Active | Active | 20 | – | – | –
CCCCNC(C)Cc1ccc(OC)c(OC)c1.Cl (racemic) | inactive | inactive | <=10 mmHg | inactive | – | Non-toxic | inactive | Non-toxic | – | – | – | – | inactive | – | Active | Active | 20 | – | – | –
CCNC(C)Cc1ccc(OC)c(OC)c1.Cl (racemic) | inactive | inactive | <=10 mmHg | inactive | – | Non-toxic | inactive | Non-toxic | – | – | – | – | inactive | – | – | – | – | – | – | –
COc1ccc(CC(C)NC(C)C)cc1OC.Cl (racemic) | inactive | inactive | <=10 mmHg | inactive | inactive | Non-toxic | inactive | Non-toxic | – | – | – | – | inactive | – | – | – | – | – | – | –
COc1ccc(CC(C)N(C)C(C)C)cc1OC.Cl (racemic) | inactive | inactive | <=10 mmHg | inactive | – | Non-toxic | inactive | Non-toxic | – | – | – | – | inactive | Active | Active | Active | 20 | – | – | –
Br.CCCCNC(C)Cc1ccc(O)c(O)c1 (racemic) | inactive | inactive | <=10 mmHg | inactive | – | Non-toxic | inactive | Non-toxic | Non-toxic | Non-toxic | Non-toxic | Non-toxic | inactive | – | – | – | – | Non-toxic | Non-toxic | Non-toxic
Br.CCCCN(CCCC)C(C)Cc1ccc(O)c(O)c1 (racemic) | inactive | inactive | – | – | – | Non-toxic | inactive | Non-toxic | Non-toxic | Non-toxic | Non-toxic | Non-toxic | inactive | – | – | – | – | Non-toxic | Non-toxic | Non-toxic
